This passage reports Activity, Kd and inhibition results from ChEMBL document CHEMBL4043089, “Allosteric Targeting of the Fanconi Anemia Ubiquitin-Conjugating Enzyme Ube2T by Fragment Screening” (J Med Chem, 2017).

Where a chain is given by its changes, count along the chain named. The source made the active and inactive calls. The rule behind the calls is not given here.

Assay [1] addresses T1, Ubiquitin-conjugating enzyme E2 T (Homo sapiens) (UniProt Q9NPD8).
T1 sequence (whole entry): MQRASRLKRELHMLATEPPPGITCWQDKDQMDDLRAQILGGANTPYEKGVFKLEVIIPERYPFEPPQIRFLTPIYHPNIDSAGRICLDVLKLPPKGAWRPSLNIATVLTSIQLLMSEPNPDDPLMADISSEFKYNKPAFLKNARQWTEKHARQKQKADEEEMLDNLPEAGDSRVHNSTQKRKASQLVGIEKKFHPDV
Put plainly: Binding affinity to [1H-15N]-labeled N-terminal 6xHis-Smt3 tagged human Ube2T (1 to 154 residues) expressed in Escherichia coli BL21(DE3) by chemical shift perturbation assay.

For assay [2], the target named is T2, Ubiquitin-conjugating enzyme E2 T (Homo sapiens, UniProt Q9NPD8).
T2 sequence (Q9NPD8 whole entry): T1 sequence (whole entry)
Put plainly: Binding affinity to full length N-terminal 6xHis-Smt3 tagged human Ube2T expressed in Escherichia coli BL21(DE3) by ITC.

The target in assay [3] is T1, Ubiquitin-conjugating enzyme E2 T (Homo sapiens). Put plainly: Inhibition of full length N-terminal 6xHis-Smt3 tagged human Ube2T expressed in Escherichia coli BL21(DE3) assessed as FANCD2 ubiquitination after 15 mins in presence of fluorescently-labeled Ub/recombinant human E1/ATP by fluorescence assay. In short, it runs like this: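 Ube2T-driven FANCD2 monoubiquitination with E1, FANCL and fluorescently labelled ubiquitin, tested as a four-point titration. Gels were fluorescence-scanned, and the integrated intensity of the monoubiquitinated FANCD2 band was normalized to DMSO reactions. Three independent experiments, plotted as mean ± range.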

Assay [4] shares this target. The experiment in a line: Inhibition of full length N-terminal 6xHis-Smt3 tagged human Ube2T expressed in Escherichia coli BL21(DE3) assessed as FANCD2 ubiquitination at 2.5 mM after 15 mins in presence of fluorescently-labeled Ub/recombinant human E1/FANCL in 0.05% Tween20 containing buffer by fluorescence assay.
The target of assay [5] is Ubiquitin-conjugating enzyme E2 D3 (Homo sapiens) (UniProt P61077). Put plainly: Inhibition of UbcH5c (unknown origin) assessed as RNF4 ubiquitination at 2.5 mM after 15 mins in presence of fluorescently-labeled […] by fluorescence assay.
Assay [6] deals with T3, Ubiquitin-conjugating enzyme E2 T (Homo sapiens), Q9NPD8 [P73K].
T3 sequence (whole entry): T1 sequence (whole entry) with P73K
The experiment in a line: Binding affinity to full length recombinant N-terminal 6xHis-Smt3 tagged human Ube2T P73K mutant expressed in Escherichia coli BL21(DE3) by ITC. A general note: ITC needs no label: the signal is the heat of the interaction.

Ubiquitin-conjugating enzyme E2 D3 (Homo sapiens), sequence (P61077 whole entry, looked up): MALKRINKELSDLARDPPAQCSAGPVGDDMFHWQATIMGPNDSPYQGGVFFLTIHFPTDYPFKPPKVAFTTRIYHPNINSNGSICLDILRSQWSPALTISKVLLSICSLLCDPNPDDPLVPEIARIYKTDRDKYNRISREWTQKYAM

As for `N#Cc1cc(-c2ccccc2)oc1N`, the Activity entry in assay [1] is “Dose-dependent effect”.
On to `NCc1nc2ccccc2s1`, for which, in assay [2], the Kd (usually the equilibrium constant for the complex coming apart) stood at 1300 µM. In assay [3], the inhibition entry was “Dose-dependent effect”. Further, in assay [4], the inhibition entry was “Active”. Further, the inhibition result in assay [5] is “inactive”. Besides, the Activity entry in assay [1] was “Dose-dependent effect”.
For the compound `Nc1nc(-c2ccccc2)cs1`, the result in assay [6] was Active. Further, the inhibition result in assay [3] is “Dose-dependent effect”. Further, the inhibition entry in assay [4] was “Active”. In addition, in assay [5], the inhibition entry is “inactive”. The Activity result in assay [1] was “Dose-dependent effect”.
As for `NC(=O)C1CCCc2c1[nH]c1ccc(Cl)cc21` (configuration not stated), in assay [6], the result was Active. Moreover, the inhibition result in assay [3] is “Dose-dependent effect”. In assay [4], the inhibition result is “Active”. The inhibition entry in assay [5] is “inactive”. Further, the Activity result in assay [1] is “Dose-dependent effect”.
Take `NC(=O)c1ccc(-c2ccccn2)s1`: the Activity entry in assay [1] is “Dose-dependent effect”.
